Our source for the IC50 and Activity values is ChEMBL document CHEMBL1151276, “Antiviral Terpenoid Constituents of Ganoderma pfeifferi” (J Nat Prod, 2005).

Converted amounts (≈) assume the structure as drawn. The source made the active and inactive calls. The calls are words filed in the database; no cut-off is given here.

What is called IC50 is the concentration at which inhibition is half-maximal. A high value points to lower potency.

Assay type in all cases: functional, organism-based
One assay relates to Influenza A virus. The assay can be described thus: Antiviral activity against influenza A virus infected in MDCK cells. The method in brief: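 Each compound (1.0 mg) was dissolved in 100 µL methanol, then in MEM, giving a 1 mg/mL stock. Compounds were tested at noncytotoxic concentrations against influenza A virus and HSV type I.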
The next assay has as its system Staphylococcus aureus. The assay is described as follows: Antimicrobial activity against Staphylococcus aureus ATCC 6538 at 200 ug/disk by agar diffusion method. The method in brief: (§1)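 Agar diffusion per European Pharmacopoeia. Antibiotic medium No. 1 inoculated with cell suspension and poured into plates. Paper disks loaded with 200 µg substance placed on the cooled agar, then prediffused 2 h in a refrigerator. Incubation 18 h at 37 °C (C. maltosa at 27 °C). Inhibition zone diameters read at end of incubation. Penicillin G positive control.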
In general terms: Agar diffusion results depend on both activity and mobility in agar.

For the next assay, the system named is Escherichia coli. The assay can be described thus: Antimicrobial activity against Escherichia coli ATCC 11229 at 200 ug/disk by agar diffusion method. The method in brief: as §1
A further assay deals with Candida maltosa. The assay can be described thus: Antimicrobial activity against Candida maltosa SBUG 700 at 200 ug/disk by agar diffusion method. Summed up:
as §1

In the assay on Influenza A virus, `C[C@H](CCC1OC1(C)CO)[C@H]1CC[C@@]2(C)C3=C(CC[C@]12C)[C@@]1(C)CCC(=O)C(C)(C)[C@@H]1CC3=O` (stereo not given in full) [GANODERONE C] gave an IC50 of 2.6 µg/mL (≈ 5.52 µM).
As to `C/C(=C\CC[C@@H](C)[C@H]1CC[C@@]2(C)C3=CC[C@H]4C(C)(C)C(=O)CC[C@]4(C)C3=CC[C@]12C)CO` [GANODEROL A], the result in the assay with Influenza A virus, in the assay on Staphylococcus aureus, with Escherichia coli and in the assay with Candida maltosa was inactive.
Regarding `C/C(=C\CC[C@@H](C)[C@H]1CC[C@@]2(C)C3=C(CC[C@]12C)[C@@]1(C)CCC(=O)C(C)(C)[C@@H]1CC3=O)CO` [GANODERONE A], the result in the assay with Influenza A virus, in the assay on Staphylococcus aureus, in the assay on Escherichia coli and with Candida maltosa was inactive.
Consider `CC(C)[C@@H](C)/C=C/[C@@H](C)[C@H]1CC[C@H]2C3=CCC4CC(=O)CC[C@]4(C)[C@H]3CC[C@]12C` (stereo not given in full), for which the outcome with Staphylococcus aureus, with Escherichia coli and with Candida maltosa was inactive.
In the assay on Influenza A virus, `C/C(C=O)=C\CC[C@@H](C)[C@H]1CC[C@@]2(C)C3=C(CC[C@]12C)[C@@]1(C)CCC(=O)C(C)(C)[C@@H]1CC3=O` [LUCIALDEHYDE B] had an IC50 of 3 µg/mL (≈ 6.63 µM). The result with Staphylococcus aureus, in the assay on Escherichia coli and in the assay on Candida maltosa was inactive.
For the compound `NC12CC3CC(CC(C3)C1)C2.O=S(=O)(O)O` [AMANTADINE SULFATE], the 50% inhibitory concentration (IC50) in the assay on Influenza A virus came to 15 µg/mL.
`CC(C)[C@@H](C)/C=C/[C@@H](C)[C@H]1CC[C@H]2C3=CC[C@H]4C[C@@H](O)CC[C@]4(C)[C@H]3CC[C@]12C` had an IC50 with Influenza A virus of 0.78 µg/mL (≈ 1.96 µM). Besides, the result in the assay on Staphylococcus aureus, with Escherichia coli and with Candida maltosa was inactive.
Consider `CC(CC(=O)C[C@@](C)(O)C1=C[C@H](O)[C@]2(C)[C@]1(C)C(=O)C=C1[C@@]3(C)CCC(=O)C(C)(C)[C@@H]3C[C@H]3O[C@@]132)C(=O)O` (stereo not given in full), for which the outcome in the assay on Staphylococcus aureus, in the assay on Escherichia coli and in the assay on Candida maltosa was inactive.
On to `C/C(C=O)=C\CC[C@@H](C)[C@H]1CC[C@@]2(C)C3=CC[C@H]4C(C)(C)C(=O)CC[C@]4(C)C3=CC[C@]12C` [GANODERAL A], for which, in the assay on Influenza A virus, the result was inactive.
